Measurements collected from several papers.
Compare with care: the assays were run in different laboratories.
FLT3: Receptor-type tyrosine-protein kinase FLT3 (FLT3, Homo sapiens, UniProt P36888)
FLT3 K663Q: Receptor-type tyrosine-protein kinase FLT3 (FLT3, Homo sapiens, UniProt P36888, K663Q)
FLT3 autoinhibited: Receptor-type tyrosine-protein kinase FLT3, autoinhibited (FLT3, Homo sapiens, UniProt P36888)
FLT3 R834Q: Receptor-type tyrosine-protein kinase FLT3 (FLT3, Homo sapiens, UniProt P36888, R834Q)
FLT3 N841I: Receptor-type tyrosine-protein kinase FLT3 (FLT3, Homo sapiens, UniProt P36888, N841I)
FLT3 D835H: Receptor-type tyrosine-protein kinase FLT3 (FLT3, Homo sapiens, UniProt P36888, D835H)
FLT3 D835Y: Receptor-type tyrosine-protein kinase FLT3 (FLT3, Homo sapiens, UniProt P36888, D835Y)

| Structure (SMILES) | target | read-out | method | concentration | remaining binding [%] |
| --- | --- | --- | --- | --- | --- |
| C[C@@H]1CCN(c2nccc(-c3cnn4ncccc34)n2)C1 | FLT3 | binding |  | 1 µM | 100 |
| CN1CCN(c2ccc(Nc3nccc(-c4ccccc4)n3)cc2C(F)(F)F)CC1 | FLT3 K663Q | binding |  | 10 µM | 0.35 |
| O=C(NCCCN1CCOCC1)c1ccc(Nc2ncc(Cl)c(-c3ccc(Cl)s3)n2)cc1 | FLT3 autoinhibited | binding | competition with immobilised ligand | 1 µM | 5.5 |
| NS(=O)(=O)c1cc(NC(=O)Cc2ccccc2)ccc1Oc1cccc(Cl)c1 | FLT3 K663Q | cell-free assay | competition with immobilised ligand | 1 µM | 99 |
| CC1CCCN1c1nccc(-c2cnn3ncccc23)n1 (stereo not shown) | FLT3 | binding |  | 1 µM | 100 |
| COc1ccc2cc(OCC3(C(=O)O)CN(C(=O)c4ccc(F)cc4)C3)ccc2c1 | FLT3 R834Q | cell-free assay | competition with immobilised ligand | 1 µM | 100 |
| F[C@@H]1CCN(c2nccc(-c3cnn4ncccc34)n2)C1 | FLT3 R834Q | binding |  | 1 µM | 100 |
| O=C(NCC1CCOCC1)c1n[nH]cc1NC(=O)c1c(F)cccc1F | FLT3 N841I | binding | competition with immobilised ligand | 1 µM | 100 |
| c1cnn2ncc(-c3ccnc(N4CCC45COC5)n3)c2c1 | FLT3 D835H | binding |  | 1 µM | 64 |
| C=CC(=O)N1CCC(C(=O)NCC(=O)N2CCN(c3nc(-c4cnc(N)nc4C(F)F)nc(N4CCOCC4)n3)CC2)CC1 | Receptor-type tyrosine-protein kinase FLT3 (FLT3, Homo sapiens, UniProt P36888, D835V) | binding | competition with immobilised ligand | 1 µM | 61 |
| O=C(NCCCN1CCOCC1)c1ccc(Nc2nccc(-c3cc4ccccc4s3)n2)cc1 | FLT3 R834Q | binding | competition with immobilised ligand | 1 µM | 43 |
| COc1cnc(Nc2cccc(S(N)(=O)=O)c2)nc1N1CCN(c2ccccc2)CC1 | FLT3 | binding | competition with immobilised ligand | 1 µM | 36 |
| Cc1noc([C@H]2C[C@@H](c3ccc(C(F)(F)F)cc3)CN(C(=O)N3CCS(=O)(=O)C3)C2)n1 | FLT3 autoinhibited | cell-free assay | competition with immobilised ligand | 1 µM | 100 |
| O=C(c1ccc(Nc2nccc(-c3cc4ccccc4s3)n2)cc1)N1CCC(N2CCCC2)CC1 | FLT3 D835Y | binding | competition with immobilised ligand | 1 µM | 28 |
| CCN1CCN(Cc2ccc(C(=O)Nc3ccc(C)c(Oc4ccc5c(c4)CC(=O)N5)c3)cc2C(F)(F)F)CC1 | FLT3 R834Q | binding | competition with immobilised ligand | 1 µM | 100 |
| O=C(c1ccc(Nc2ncc(Cl)c(-c3cc4ccccc4s3)n2)cc1)N1CCC(N2CCCC2)CC1 | FLT3 D835H | binding | competition with immobilised ligand | 1 µM | 2.4 |
| O=C(Nc1c[nH]nc1C(=O)NC1CCNCC1)c1cc(F)cc(F)c1 | FLT3 D835Y | binding | competition with immobilised ligand | 1 µM | 89 |
| CCC(=N\O)/C(C)=C/c1ccc(F)cc1 | FLT3 autoinhibited | cell-free assay | competition with immobilised ligand | 1 µM | 86 |
| CN1CCN(c2ccc(Nc3nccc(-c4cccc([N+](=O)[O-])c4)n3)cc2C(F)(F)F)CC1 | FLT3 K663Q | binding |  | 10 µM | 0.2 |

| Structure (SMILES) | target | read-out | method | concentration | remaining binding [%] |
| --- | --- | --- | --- | --- | --- |
| COc1cnc(Nc2cccc(S(N)(=O)=O)c2)nc1N1CCN(c2ccccc2)C(=O)C1 | FLT3 K663Q | binding | competition with immobilised ligand | 1 µM | 87 |
| Cc1cnc(Nc2ccc(C(=O)N3CCC(N4CCCC4)CC3)cc2)nc1-c1cc2ccccc2s1 | Receptor-type tyrosine-protein kinase FLT3 (FLT3, Homo sapiens, UniProt P36888, F691L/ITD) | binding | competition with immobilised ligand | 1 µM | 18 |
| FC(F)(F)Oc1cccc(-c2cnc3ccc(-c4ccncc4)nn23)c1 | FLT3 | cell-free assay | competition with immobilised ligand | 5 µM | 3.6 |
| COc1ncc2cc3ccccc3nc2c1C#N | FLT3 D835Y | cell-free assay | competition with immobilised ligand | 5 µM | 92 |
| O=C(NC1CCC1)c1ccc2nc(-c3cccc(NS(=O)(=O)NCCN4CCCCC4)c3)cn2c1 | Receptor-type tyrosine-protein kinase FLT3 (FLT3, Homo sapiens, UniProt P36888, ITD) | cell-free assay | competition with immobilised ligand | 10 µM | 100 |
| CNC(=O)[C@@H]1CC[C@@H](n2c(-c3ccc4cnccc4c3)nc3ccc(C(=O)NCc4cccc(C(N)=O)c4)cc32)C1 | FLT3 N841I | binding | competition with immobilised ligand | 1 µM | 100 |
| C[C@@H]1CN(c2ccc3ncc(-c4ccc5[nH]nc(C6CC6)c5c4)n3n2)C[C@H](C)O1 | FLT3 | binding | competition with immobilised ligand | 0.5 µM | 3 |
| COc1cc(-c2cn(C3CCc4ccccc4N(CC(F)(F)F)C3=O)nn2)ccc1-n1ccc(C)n1 (stereo not shown) | FLT3 | cell-free assay | competition with immobilised ligand | 1 µM | 85 |
| Nc1ncc2c(n1)-c1c([nH]c3ccc(C#CC4CC4)cc13)CCCC2 | FLT3 R834Q | binding | competition with immobilised ligand | 1 µM | 79 |
| c1ccc(N2CCN(Cc3nc4ccccc4[nH]3)CC2)nc1 | FLT3 | binding | competition with immobilised ligand | 1 µM | 100 |
| O=C(c1ccc(Nc2ncc(Cl)c(-c3ccc(Cl)s3)n2)cc1)N1CCC(N2CCCC2)CC1 | Receptor-type tyrosine-protein kinase FLT3 (FLT3, Homo sapiens, UniProt P36888, D835V/ITD) | binding | competition with immobilised ligand | 1 µM | 1.1 |
| COc1ccnn2ncc(-c3ccnc(N(C)C)n3)c12 | FLT3 R834Q | binding |  | 1 µM | 87 |
| O=C(Nc1ccc(Oc2ccc(F)cc2)cc1)N1CCc2ncccc2[C@H]1c1ccc(F)cc1 | FLT3 autoinhibited | cell-free assay | competition with immobilised ligand | 1 µM | 100 |
| c1cncc(-c2cccc(Nc3nccc(NC4CCCCC4)n3)c2)c1 | FLT3 D835H | binding | competition with immobilised ligand | 10 µM | 1.6 |
| CN(C)c1ncc(F)c(-c2cnn3ncccc23)n1 | FLT3 autoinhibited | binding |  | 1 µM | 72 |
| C[C@@H](c1ccc(-n2cnc3c(N)ncnc32)cc1)N1CCc2nn(C)c(Cc3ccccc3)c2C1=O | FLT3 autoinhibited | binding | competition with immobilised ligand | 0.1 µM | 84 |
| NS(=O)(=O)c1cc(NC(=O)C2(c3ccccc3Cl)CC2)ccc1Oc1cccc(Cl)c1 | FLT3 K663Q | cell-free assay | competition with immobilised ligand | 1 µM | 100 |
| N[C@H]1CCN(c2nccc(-c3cnn4ncccc34)n2)C1 | FLT3 N841I | binding |  | 1 µM | 84 |
